Results taken from PMC10012271 (ACS Infectious Diseases, 2023).
Converted amounts (≈) assume the structure as drawn. “Also recorded” adds a separate entry of the source.

What was measured:
[1] = test system: Klebsiella pneumoniae ATCC 700603; test: MIC, broth microdilution / checkerboard; type: cell-based
[2] = test system: K. pneumoniae NDM; test: Time kill kinetic study; type: cell-based; details: without BP1
Outline: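 Overnight culture was diluted to about 10^6 cfu/mL and exposed to test compound fixed at 32 mg/L plus meropenem 0.5, 1 or 2 mg/L. Incubation was at 35 °C with 100 rpm shaking, alongside drug-free and meropenem-only controls. At 0, 2, 4, 6, 8 and 24 h, 0.1 mL was plated on MHA and incubated at 35 °C for ≥18 h, then cfu/mL counted. Analysis was by ANOVA.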

[3] = In vivo single-dose pharmacokinetics; design: species or system BALB/c mice; details: 10 mg/kg.b.w IP, plasma
Outline: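 Female BALB/c mice, 6–8 weeks, acclimatised two weeks, got meropenem 10 mg/kg.b.w plus test compound 10 mg/kg.b.w together IP. Animals were killed at 0, 5, 15, 30, 45, 60, 90 and 120 min post-dose, with blood taken by cardiac puncture and stored at −80 °C. Drugs were quantified by LC–MS/MS (C18, water/acetonitrile with 0.1% TFA gradient, ESI, MRM mode).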

[4] = test system: E. coli FEK (NDM-4); test: Antimicrobial susceptibility testing, broth microdilution; type: cell-based; details: Escherichia coli, read-out: MIC alone
Outline: (§1)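 Two-fold dilution series in Mueller Hinton broth, per CLSI. Meropenem stock was in water and test compound stock in 50% DMSO, with final DMSO <1.0%. Wells got a 0.5 McFarland-standardised inoculum and were incubated at 35 °C for 18–20 h. MIC was the lowest concentration with no visible growth, run in triplicate.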

[5] = test system: E. coli JAP (IMP-1); test: as above; type: cell-based; details: Escherichia coli, read-out: MIC alone
Outline: as §1

[6] = test system: E. coli ATCC 25922; test: as above; type: cell-based; details: Escherichia coli, ATCC25922, read-out: MIC alone
Outline: as §1

[7] = test system: E. cloacae IR 386 (NDM-1); test: as above; type: cell-based; details: Enterobacter cloacae, read-out: MIC alone
Outline: as §1

[8] = test system: Klebsiella pneumoniae NDM; test: MIC, broth microdilution / checkerboard; type: cell-based
Outline: as §1

[9] = test system: E. coli AUS 271 (NDM-1); test: Antimicrobial susceptibility testing, broth microdilution; type: cell-based; details: Escherichia coli, read-out: MIC alone
Outline: as §1

[10] = test system: K. pneumoniae USA 449 (NDM); test: as above; type: cell-based; details: Klebsiella pneumoniae, read-out: MIC alone
Outline: as §1

[11] = test system: E. cloacae KAR (VIM-1); test: as above; type: cell-based; details: Enterobacter cloacae, read-out: MIC alone
Outline: as §1

[12] = test system: E. coli TWA (IMP-8); test: as above; type: cell-based; details: Escherichia coli, read-out: MIC alone
Outline: as §1

[13] = target: human recombinant glyoxylase II (Homo sapiens, UniProt Q16775); test: Binding specificity, glyoxylase II activity; type: biochemical; details: for reduction of glyoxylase II activity: concentration not stated in the sentence (Table S2)

Question: Which MIC ([1]; Klebsiella pneumoniae, ATCC700603) does the source give for C[C@@H](O)[C@H]1C(=O)N2C(C(=O)O)=C(S[C@@H]3CN[C@H](C(=O)N(C)C)C3)[C@H](C)[C@H]12 [meropenem] here?
Answer: Its MIC is 0.03 µg/mL.

Question: What about the “time-kill activity, meropenem-only test group” value [2] of the same compound?
Answer: The value was “ineffectiveness”.

Question: What about the “time of peak concentration (Cmax) post drug administration” value [3] of the same compound?
Answer: Its value is 15 min.

Question: What about the MIC [4] of the same compound?
Answer: The MIC was 128 µg/mL (≈ 334 µM).

Question: What about the MIC [5] of the same compound?
Answer: Its MIC is 8 µg/mL (≈ 20.9 µM).

Question: And the MIC [6]?
Answer: Its MIC is 0.06 µg/mL (≈ 0.156 µM).

Question: And the MIC [7]?
Answer: Its MIC is 32 µg/mL (≈ 83.4 µM).

Question: And the MIC ([8]; Klebsiella pneumoniae)?
Answer: The MIC was 128 µg/mL.

Question: And the MIC [9]?
Answer: The MIC was 128 µg/mL (≈ 334 µM).

Question: What about the MIC [10] of the same compound?
Answer: Its MIC is 128 µg/mL (≈ 334 µM).

Question: What about the MIC [11] of the same compound?
Answer: Its MIC is 16 µg/mL (≈ 41.7 µM).

Question: And the MIC [12]?
Answer: Its MIC is 4 µg/mL (≈ 10.4 µM).

Question: For O=C(O)CN(CCN(CC(=O)O)CC(=O)O)CC(=O)O [EDTA], which “reduction of glyoxylase II activity” value [13] is on record?
Answer: The value was 39%.

Question: For c1ccc(CN(CCN(Cc2ccccn2)Cc2ccccn2)Cc2ccccn2)nc1 [TPEN, N,N,N′,N′-tetrakis(2-pyridinylmethyl)-1,2-ethanediamine], which “reduction of glyoxylase II activity” value [13] is on record?
Answer: Its value is 48%.

Question: What does the source list for O=C(O)CN1CCN(CC(=O)O)CCN(CC(=O)O)CC1 [NOTA, 1,4,7-triazacyclononane-1,4,7-triacetic acid]?
Answer: MIC ([1]; drug alone): do not possess any activity; also recorded: resistant from 256 to 0.125; MIC ([8]; drug alone): do not possess any activity; inhibition of glyoxylase II ([13]; up to 500 μM): did not reduce the activity
